target: Transcription factor Jun (Homo sapiens, UniProt P05412); assay: Inhibition of TPA-induced AP1 transfected in HEK293 cells assessed as inhibition of […] reporter activity treated 1 hr before TPA stimulation measured after 18 hrs by luciferase reporter gene assay
How it was run: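 HEK293 cells were grown in DMEM with 10% FBS at 37 °C and 5% CO2. They were transiently transfected with a luciferase reporter (0.1 µg/well); reporters were AP-1 (four TRE consensus copies from GCN4), NF-κB (five responsive-element copies) or SRE. After 24 h, medium went to DMEM with 0.2% FBS. Cells were pretreated 1 h with compound or DMSO, then given TPA 10 ng/mL for 18 h. Firefly luciferase was read from passive-lysis lysates, TPA alone = 100%, in quadruplicate.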

Chain of Transcription factor Jun (P05412 whole entry): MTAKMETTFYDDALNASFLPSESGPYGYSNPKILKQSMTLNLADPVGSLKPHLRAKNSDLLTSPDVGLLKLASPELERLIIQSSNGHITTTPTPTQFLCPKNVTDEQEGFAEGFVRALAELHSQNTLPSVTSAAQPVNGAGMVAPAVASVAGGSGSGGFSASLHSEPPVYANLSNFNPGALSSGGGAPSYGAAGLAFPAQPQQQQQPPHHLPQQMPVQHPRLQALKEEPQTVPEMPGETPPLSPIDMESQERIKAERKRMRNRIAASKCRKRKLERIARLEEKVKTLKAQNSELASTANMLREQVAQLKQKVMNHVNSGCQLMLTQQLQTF

Structure (SMILES) | IC50 [nM]
CCC(C)C(=O)O[C@H]1C(=O)O[C@@H]2C[C@H]3C(C)CC(=O)C(=O)[C@]3(C)[C@H]3[C@]4(O)OC[C@]32[C@@H]1[C@@H](C)[C@H]4O (stereo partly drawn) | 32
CC(C)=CC(=O)O[C@@H]1[C@H]2C(C)=C[C@H](O)[C@@H](O)[C@]2(C)[C@H]2[C@]3(O)OC[C@@]24[C@@H]1OC(=O)C[C@H]4[C@@H](C)[C@H]3O [6R-senecionylchaparrin] | 71
CC[C@](C)(O)C(=O)O[C@H]1C(=O)O[C@@H]2C[C@H]3C(C)CC(=O)C(=O)[C@]3(C)[C@H]3[C@@]4(O)OC[C@]32[C@@H]1[C@@H](C)[C@H]4O (stereo partly drawn) [NSC-14975] | 40

Reference: BindingDB's records for doi:10.1021/np800732n (National Cancer Institute-Frederick, 2010)
